{"data": "Results gathered from unrelated publications", "cell line": "HepG2", "observed": "cell growth or viability", "note": "Lines come from different studies, so protocols differ."}
{"Compound": "CCOc1cc(-c2nc3ccc(C)cc3[nH]2)ccc1O", "technique": "MTT", "time": "48 h", "measurement": "IC50", "result": "77.1 µM"}
{"Compound": "COc1ccc(NC(=O)c2c(Nc3ccccc3)sc(C#N)c2NC(=O)CNc2ccc(OC)c(OC)c2)cc1", "technique": "SRB", "concentration": "1 nM", "time": "48 h", "measurement": "viability", "result": "100%"}
{"Compound": "Cc1ccc2nc(-c3ccc(Cl)cc3)[nH]c2c1", "technique": "MTT", "time": "48 h", "measurement": "IC50", "result": "28.9 µM"}
{"Compound": "Cc1ccc(-c2cc(-c3ccc4oc(=O)cc(C)c4c3O)nc(N)n2)cc1", "technique": "MTT", "concentration": "128 µg/mL", "time": "72 h", "measurement": "inhibition", "result": "27%"}
{"Compound": "CCOC(=O)c1ccc(-n2c(-c3ccc(C)cc3)cc(-c3ccc(O)cc3)c(C#N)c2=O)cc1", "technique": "MTT", "concentration": "3.125 µM", "time": "24 h", "measurement": "viability", "result": "88%"}
{"Compound": "CCn1cc(-c2nc(C)no2)c(=O)c2cc(F)c(N3CCC(F)(F)CC3)cc21", "technique": "ATP luminescence", "time": "48 h", "measurement": "EC50", "result": "> 40 µM"}
{"Compound": "O=C(CN1C(=O)/C(=C/c2ccco2)SC1=S)Nc1ccccc1", "technique": "MTT", "concentration": "10 µM", "measurement": "inhibition", "result": "18.6%"}
{"Compound": "COc1ccc(NC(=O)c2c(Nc3ccccc3)sc(C#N)c2NC(=O)CNc2ccccc2)cc1", "technique": "SRB", "concentration": "10 µM", "time": "48 h", "measurement": "viability", "result": "90.4%"}
{"Compound": "Cc1cc(Nc2ccc(C(=O)N/N=C/c3cc4ccccc4[nH]3)cc2)c2cccc(O)c2n1", "technique": "MTT", "concentration": "20 µM", "measurement": "inhibition", "result": "54.1%"}
{"Compound": "CCn1cc(-c2nc(C)no2)c(=O)c2cc(F)c(N3CCCC(C)C3)cc21 (centres unmarked)", "technique": "ATP luminescence", "time": "48 h", "measurement": "EC50", "result": "> 40 µM"}
{"Compound": "CCOC(=O)c1ccc(N2C(N)=C(C#N)C3(C(=O)Nc4ccccc43)C(C#N)=C2O)cc1 (centres unmarked)", "technique": "MTT", "concentration": "25 µM", "time": "24 h", "measurement": "viability", "result": "23.5%"}
{"Compound": "COc1ccc(/C=C2\\SC(=S)N(CC(=O)Nc3ccccc3)C2=O)cc1", "technique": "MTT", "concentration": "10 µM", "measurement": "inhibition", "result": "13.6%"}
{"Compound": "CCn1cc(-c2nc(C)no2)c(=O)c2cc(F)c(N3CCOCC3)cc21", "technique": "ATP luminescence", "time": "48 h", "measurement": "EC50", "result": "> 40 µM"}
{"Compound": "O=C(CN1C(=O)/C(=C/c2ccc([N+](=O)[O-])cc2)SC1=S)Nc1ccccc1", "technique": "MTT", "concentration": "10 µM", "measurement": "inhibition", "result": "22.6%"}
{"Compound": "CC(=O)Nc1cccc(-n2c(=O)n(C3CC3)c(=O)c3c(Nc4ccc(I)cc4F)n(C)c(=O)c(C)c32)c1", "technique": "resazurin", "concentration": "390 pM", "time": "72 h", "measurement": "viability", "result": "103%"}
{"Compound": "CCNC(=O)c1cn(CC)c2cc(N3CCC(C)CC3)c(F)cc2c1=O", "technique": "ATP luminescence", "time": "48 h", "measurement": "EC50", "result": "> 40 µM"}
{"Compound": "CCOC(=O)c1ccc(-n2c(N)c(C#N)c(CC#N)c(C#N)c2=O)cc1", "technique": "MTT", "concentration": "1.56 µM", "time": "24 h", "measurement": "viability", "result": "100%"}
{"Compound": "CCn1cc(-c2nc(C)no2)c(=O)c2cc(F)c(N3CCC(c4ccccc4)CC3)cc21", "technique": "ATP luminescence", "time": "48 h", "measurement": "EC50", "result": "> 40 µM"}
{"Compound": "O=[N+]([O-])c1ccc(-c2nc3ccccc3[nH]2)cc1", "technique": "MTT", "time": "48 h", "measurement": "IC50", "result": "21 µM"}
{"Compound": "CCOC(=O)c1ccc(-n2c(C)cc(/C=C/c3ccc(OCC)cc3)c(C#N)c2=O)cc1", "technique": "MTT", "concentration": "12.5 µM", "time": "24 h", "measurement": "viability", "result": "90.3%"}
{"Compound": "COc1ccc(-c2nc3ccc(C)cc3[nH]2)cc1OC", "technique": "MTT", "time": "48 h", "measurement": "IC50", "result": "43.6 µM"}
{"Compound": "O=C(CN1C(=O)/C(=C/c2cccc(O)c2)SC1=S)Nc1ccccc1", "technique": "MTT", "concentration": "10 µM", "measurement": "inhibition", "result": "5.11%"}
{"Compound": "Cc1cc(=O)oc2ccc(-c3cc(-c4ccc(Cl)cc4)nc(N)n3)c(O)c12", "technique": "MTT", "concentration": "8 µg/mL", "time": "72 h", "measurement": "inhibition", "result": "39%"}
{"Compound": "COc1ccc(NC(=O)c2c(Nc3ccccc3)sc(C(=O)NN=Cc3ccc(Cl)cc3)c2NC(C)=O)cc1", "technique": "SRB", "concentration": "1 nM", "time": "48 h", "measurement": "viability", "result": "100%"}
{"Compound": "O=C(CN1C(=O)/C(=C/C2CC2)SC1=S)Nc1ccccc1", "technique": "MTT", "concentration": "10 µM", "measurement": "inhibition", "result": "11%"}
{"Compound": "Cc1cc(Nc2ccc(C(=O)N/N=C/c3ccccc3)cc2)c2cccc(O)c2n1", "technique": "MTT", "concentration": "20 µM", "measurement": "inhibition", "result": "48.9%"}
{"Compound": "COc1ccc(NC(=O)c2c(Nc3ccccc3)sc(C(=O)NN=Cc3ccccc3)c2NC(C)=O)cc1", "technique": "SRB", "concentration": "0.1 µM", "time": "48 h", "measurement": "viability", "result": "78.1%"}
{"Compound": "Cc1cc(=O)oc2ccc(-c3cc(-c4ccccc4)nc(N)n3)c(O)c12", "technique": "MTT", "concentration": "8 µg/mL", "time": "72 h", "measurement": "inhibition", "result": "0%"}
{"Compound": "CCn1cc(-c2nnc(-c3cccnc3)o2)c(=O)c2cc(F)c(N3CCC(C)CC3)cc21", "technique": "ATP luminescence", "time": "48 h", "measurement": "EC50", "result": "> 40 µM"}
{"Compound": "O=C(N/N=C/c1cccn1CCN1CCCCC1)Nc1cc2c(Nc3ccc(F)c(Cl)c3)ncnc2cc1O[C@H]1CCOC1", "technique": "MTT", "time": "72 h", "measurement": "IC50", "result": "0.59 µM"}
{"Compound": "CCOC(=O)c1ccc(NC(=O)C2=C3C(=Nc4ccccc43)NC2=O)cc1", "technique": "MTT", "concentration": "100 µM", "time": "24 h", "measurement": "viability", "result": "35.6%"}
{"Compound": "COc1ccc(NC(=O)c2c(Nc3ccccc3)sc(C#N)c2NC(=O)CNc2ccc([N+](=O)[O-])cc2)cc1", "technique": "SRB", "concentration": "1 nM", "time": "48 h", "measurement": "viability", "result": "100%"}
{"Compound": "Clc1ccc(-c2nc3ccccc3n2Cc2ccccc2)cc1", "technique": "MTT", "measurement": "IC50", "result": "47.2 µM"}
{"Compound": "O=C(CN1C(=O)/C(=C/c2cccc(Br)c2)SC1=S)Nc1ccccc1", "technique": "MTT", "concentration": "10 µM", "measurement": "inhibition", "result": "12.7%"}
{"Compound": "COc1ccc(NC(=O)c2c(Nc3ccccc3)sc(C(=O)NN=Cc3cc(OC)c(OC)c(OC)c3)c2NC(C)=O)cc1", "technique": "SRB", "concentration": "1 nM", "time": "48 h", "measurement": "viability", "result": "97.3%"}
{"Compound": "Cc1ccc2nc(-c3cccnc3)[nH]c2c1", "technique": "MTT", "time": "48 h", "measurement": "IC50", "result": "68.4 µM"}
{"Compound": "COc1ccc(NC(=O)c2c(Nc3ccccc3)sc(C#N)c2NC(=O)CNc2ccccc2Cl)cc1", "technique": "SRB", "concentration": "10 µM", "time": "48 h", "measurement": "viability", "result": "79.2%"}
{"Compound": "CSc1ccc(-c2nc3ccccc3[nH]2)cc1", "technique": "MTT", "time": "48 h", "measurement": "IC50", "result": "40.1 µM"}
{"Compound": "Cc1cc(=O)oc2ccc(-c3cc(-c4cccs4)nc(N)n3)c(O)c12", "technique": "MTT", "concentration": "2 µg/mL", "time": "72 h", "measurement": "inhibition", "result": "0%"}
{"Compound": "CSc1ccc(-c2nc3ccc(C)cc3n2Cc2ccccc2)cc1", "technique": "MTT", "measurement": "IC50", "result": "17.7 µM"}
{"Compound": "COc1ccc(-c2cc(-c3ccc4oc(=O)cc(C)c4c3O)nc(N)n2)cc1", "technique": "MTT", "concentration": "8 µg/mL", "time": "72 h", "measurement": "inhibition", "result": "0%"}
{"Compound": "CCOC(=O)c1ccc(-n2c(C)cc(C)c(C#N)c2=O)cc1", "technique": "MTT", "concentration": "25 µM", "time": "24 h", "measurement": "viability", "result": "64.7%"}
{"Compound": "COc1ccc(NC(=O)c2c(Nc3ccccc3)sc(C#N)c2NC(=O)CNc2ccc(O)cc2)cc1", "technique": "SRB", "concentration": "10 µM", "time": "48 h", "measurement": "viability", "result": "61.6%"}
{"Compound": "Cc1cc(=O)oc2ccc(-c3cc(-c4cccc(Cl)c4)nc(N)n3)c(O)c12", "technique": "MTT", "concentration": "2 µg/mL", "time": "72 h", "measurement": "inhibition", "result": "0%"}
